Tests used:
[1] = target: Acetylcholinesterase (Electrophorus electricus) (UniProt O42275); experiment: Displacement of propidium iodide from PAS-region of electric eel AChE assessed as decrease in fluorescence intensity at 4 to 64 uM by spectrofluorimetric analysis relative to control; set-up: scale not given: the % may be the effect or the level left; settings: dose 4-64 µM
Summary of the method: (§1)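 Back-titration fluorescence assay using electric eel AChE (type VI-S). Inhibitor was added in successive aliquots from a MeOH stock. Emission was read at 602 nm with excitation at 535 nm, after subtracting blanks. […] Three independent experiments.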

[2] = target: T1, Acetylcholinesterase (Homo sapiens, UniProt P22303); experiment: Mixed-type inhibition of recombinant human AChE assessed as inhibition constant using acetylthiocholine iodide as substrate by Cornish-Bowden plot analysis
Summary of the method: (§2)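 Kinetics on human recombinant AChE with acetylthiocholine at 0.113–0.566 mM and inhibitor at 0.17–1.36 nM. Lineweaver–Burk plots were fitted by weighted least squares. Ki was taken as the negative x-intercept of a replot of slopes vs [I]. K'i came from a plot of apparent 1/vmax vs [I]. Two independent experiments, each in triplicate.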

[3] = target: Acetylcholinesterase (Electrophorus electricus, UniProt O42275); experiment: Displacement of propidium iodide from PAS-region of electric eel AChE assessed as dissociation constant by spectrofluorimetric analysis; summary of the method: as §1
[4] = target: T1, Acetylcholinesterase; experiment: Mixed-type inhibition of recombinant human AChE assessed as dissociation constant for protein-substrate-compound complex using acetylthiocholine iodide as substrate by Cornish-Bowden plot analysis; summary of the method: as §2
[5] = target: Acetylcholinesterase (Electrophorus electricus) (UniProt O42275); experiment: Displacement of propidium iodide from PAS-region of electric eel AChE assessed as decrease in fluorescence intensity by spectrofluorimetric analysis; summary of the method: as §1
[6] = system: Mus musculus; experiment: Antialzheimer activity in 11 months old APP/PS1 double mutant-transgenic mouse model assessed as amyloid beta42 levels in hippocampus at 2 mg/kg, ip administered thrice a week for 4 weeks by ELISA (Rvb= 69.0 +/- 4.54 pg/ml); format: functional
Summary of the method: (§3)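 Male APP/PS1 mice received 2 mg/kg i.p. in saline (or vehicle), three times weekly for 4 weeks. After the behavioral tests, hippocampus was collected and Aβ40 and Aβ42 were measured with a specific ELISA kit. Mean ± SEM, n = 7 mice per group; one-way ANOVA with Bonferroni post hoc.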

[7] = system: Mus musculus; experiment: Antialzheimer activity in 11 months old APP/PS1 double mutant-transgenic mouse model assessed as amyloid beta40 levels in hippocampus at 2 mg/kg, ip administered thrice a week for 4 weeks by ELISA (reference value: 8.65 +/- 0.44 pg/ml); format: functional; summary of the method: as §3
[8] = system: Mus musculus; experiment: Antialzheimer activity in 11 months old APP/PS1 double mutant-transgenic mouse model assessed as ratio of amyloid beta42 to amyloid beta40 levels in hippocampus at 2 mg/kg, ip administered thrice a week for 4 weeks by ELISA (reference value: 7.99 +/- 0.60); format: functional
[9] = target: T1, Acetylcholinesterase; experiment: Inhibition of recombinant human AChE using acetylthiocholineiodide as substrate preincubated for 20 mins followed by substrate addition by Ellman's method relative to parent compound

T1 sequence (P22303 whole entry): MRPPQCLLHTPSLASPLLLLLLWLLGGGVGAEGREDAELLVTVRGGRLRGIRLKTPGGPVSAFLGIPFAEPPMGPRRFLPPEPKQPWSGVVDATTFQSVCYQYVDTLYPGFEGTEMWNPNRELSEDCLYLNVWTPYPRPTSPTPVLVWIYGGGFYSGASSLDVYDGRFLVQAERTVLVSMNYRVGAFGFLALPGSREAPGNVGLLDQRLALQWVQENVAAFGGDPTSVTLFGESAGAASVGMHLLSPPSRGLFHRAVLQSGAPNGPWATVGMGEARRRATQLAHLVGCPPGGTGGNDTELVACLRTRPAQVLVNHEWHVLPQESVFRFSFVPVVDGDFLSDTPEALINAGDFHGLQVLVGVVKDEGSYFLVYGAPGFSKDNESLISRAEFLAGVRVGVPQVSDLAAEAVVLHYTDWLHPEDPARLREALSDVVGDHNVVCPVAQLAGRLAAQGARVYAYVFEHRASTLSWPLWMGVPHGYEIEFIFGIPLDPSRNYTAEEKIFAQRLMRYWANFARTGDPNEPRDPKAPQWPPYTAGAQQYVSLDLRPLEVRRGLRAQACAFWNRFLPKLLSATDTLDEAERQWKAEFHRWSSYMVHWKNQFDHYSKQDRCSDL
Acetylcholinesterase (Electrophorus electricus), sequence (O42275 24-633 limits assumed): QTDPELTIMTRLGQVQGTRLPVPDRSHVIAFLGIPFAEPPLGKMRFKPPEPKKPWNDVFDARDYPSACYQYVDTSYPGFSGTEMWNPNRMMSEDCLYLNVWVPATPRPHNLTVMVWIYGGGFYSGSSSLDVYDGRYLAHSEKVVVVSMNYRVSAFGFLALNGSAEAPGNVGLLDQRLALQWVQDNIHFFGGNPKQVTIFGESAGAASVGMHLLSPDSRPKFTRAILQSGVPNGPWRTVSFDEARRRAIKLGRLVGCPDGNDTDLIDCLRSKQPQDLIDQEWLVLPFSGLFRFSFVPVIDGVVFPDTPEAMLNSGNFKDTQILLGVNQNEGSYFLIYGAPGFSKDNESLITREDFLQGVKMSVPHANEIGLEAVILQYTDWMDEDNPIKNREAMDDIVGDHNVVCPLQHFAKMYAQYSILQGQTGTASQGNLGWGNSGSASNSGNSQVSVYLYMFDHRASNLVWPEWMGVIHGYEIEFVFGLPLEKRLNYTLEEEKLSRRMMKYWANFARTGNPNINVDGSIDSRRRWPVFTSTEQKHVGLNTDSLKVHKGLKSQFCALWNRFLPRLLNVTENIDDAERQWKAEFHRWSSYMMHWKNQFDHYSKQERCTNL
Acetylcholinesterase (Electrophorus electricus, UniProt O42275), sequence (O42275 whole entry): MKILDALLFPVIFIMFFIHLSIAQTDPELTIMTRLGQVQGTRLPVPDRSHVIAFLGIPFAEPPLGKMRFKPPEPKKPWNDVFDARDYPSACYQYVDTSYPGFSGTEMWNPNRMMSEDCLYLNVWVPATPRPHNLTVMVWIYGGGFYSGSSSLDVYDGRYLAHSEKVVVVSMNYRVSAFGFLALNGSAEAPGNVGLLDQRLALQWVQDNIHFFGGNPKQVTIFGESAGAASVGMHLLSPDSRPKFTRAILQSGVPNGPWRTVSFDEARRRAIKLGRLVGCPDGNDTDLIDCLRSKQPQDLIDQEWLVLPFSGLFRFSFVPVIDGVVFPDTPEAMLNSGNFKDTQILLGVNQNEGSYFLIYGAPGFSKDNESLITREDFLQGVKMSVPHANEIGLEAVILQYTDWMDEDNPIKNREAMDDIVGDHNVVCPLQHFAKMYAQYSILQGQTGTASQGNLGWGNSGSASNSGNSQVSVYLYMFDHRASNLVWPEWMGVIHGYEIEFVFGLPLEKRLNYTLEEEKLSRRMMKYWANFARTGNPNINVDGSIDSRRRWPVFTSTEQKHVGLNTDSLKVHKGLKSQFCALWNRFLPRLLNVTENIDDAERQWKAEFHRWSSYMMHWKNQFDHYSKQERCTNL

SMILES | Activity [1] | Ki [2] | Kd [3] | Ki [4] | Activity [5] | Activity [6] | Activity [7] | Ratio [8] | fold change (FC) [9]
COc1cc(CNC(=O)CCCCCCNc2c3c(nc4cc(Cl)ccc24)CC2C=C(C)CC3C2)ccc1O (centres undefined) | 23% | 680 pM | 3590 pM | 940 pM | Dose-dependent effect | – | – | – | –
COc1cc(CNC(=O)Cc2cn(CCCCC3=CC4Cc5nc6cc(Cl)ccc6c(N)c5C(C3)C4)nn2)ccc1O (centres undefined) | – | – | – | – | – | 62.6 pg/mL | 18.4 pg/mL | 3.42 | 25

From ChEMBL document CHEMBL4706642, “Discovery of a Potent Dual Inhibitor of Acetylcholinesterase and Butyrylcholinesterase with Antioxidant Activity that Alleviates Alzheimer-like Pathology in Old APP/PS1 Mice” (J Med Chem, 2021)
